Test results as given in ChEMBL document CHEMBL1138348, “A p-[18F]fluoroethoxyphenyl bicyclic nucleoside analogue as a potential positron emission tomography imaging agent for varicella-zoster virus thymidine kinase gene expression” (J Med Chem, 2007).
One block for each compound: values may come before it.

How the values were obtained:
Mus musculus [1] = organism: Mus musculus; experiment: Biodistribution in NMRI mouse carcass assessed as radioactivity after 60 mins; assay type: ADME, organism-based; conditions: in vivo, 1 h
Procedure, shortened: (§1)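 Male NMRI mice (37–43 g) given 0.1 mL HPLC-purified tracer (diluted in water for injection, EtOH <5%; 37 MBq/mL for 11C tracer, 3.7 MBq/mL for 18F tracer) via tail vein under ketamine/xylazine ip anaesthesia. Decapitation at 2 or 60 min, n=3 per time point. Organs dissected, weighed, gamma counted. Results given as %ID (cpm organ/total cpm recovered) or SUV. Blood mass taken as 7% of body mass. Mean ± SD.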

Blood [2] = experiment: Drug uptake in mouse blood assessed as radioactivity at 11.5 MBq after 10 mins; assay type: ADME, tissue-based
Procedure, shortened: (§2)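 About 11.5 MBq of 18F tracer injected iv into mice. Decapitation at 2, 10 or 30 min, n=2 per time point. Blood collected into K2EDTA tubes, weighed and gamma counted. Plasma separated by centrifugation (1837g, 10 min) and counted. Values given as %ID/g normalised to sample weight and injected dose; plasma/whole-blood ratio also derived.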

Lung [3] = experiment: Biodistribution in NMRI mouse lungs assessed as radioactivity after 2 mins; assay type: ADME, organism-based; conditions: in vivo; procedure, shortened: as §1
Mus musculus [4] = organism: Mus musculus; experiment: Biodistribution in NMRI mouse spleen + pancreas assessed as radioactivity after 60 mins; assay type: ADME, organism-based; conditions: in vivo, 1 h; procedure, shortened: as §1
Nucleic Acid [5] = experiment: Ratio of drug level in plasma to whole blood in mouse assessed as radioactivity at 11.5 MBq, iv after 10 mins; assay type: ADME, organism-based; conditions: in vivo
Procedure, shortened: (§3)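 Normal mice given about 11.5 MBq of the [18F] tracer iv, killed by decapitation at 2, 10 or 30 min pi (n = 2 per time). Blood was collected into a K2EDTA tube, weighed and gamma-counted, then centrifuged at 1837g for 10 min. Plasma was weighed and counted. Counts were normalised to sample weight and injected dose as %ID/g, and plasma %ID/g was divided by whole-blood %ID/g.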

Liver [6] = experiment: Biodistribution in NMRI mouse liver assessed as radioactivity after 2 mins; assay type: ADME, organism-based; conditions: in vivo; procedure, shortened: as §1
Brain [7] = experiment: Biodistribution in NMRI mouse brain assessed as radioactivity after 2 mins; assay type: ADME, organism-based; conditions: in vivo; procedure, shortened: as §1
Stomach [8] = experiment: Biodistribution in NMRI mouse stomach assessed as radioactivity after 60 mins; assay type: ADME, organism-based; conditions: in vivo, 1 h; procedure, shortened: as §1
[9] = Partition coefficient, log P in 1-octanol and phosphate buffer at pH 7.4; assay type: physicochemical; conditions: 1-octanol/phosphate buffer
Procedure, shortened: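 HPLC-isolated tracer (about 550 kBq 11C or 185 kBq 18F) partitioned between 1-octanol and 0.025 M phosphate buffer pH 7.4 (2 mL each). Vortexed 2 min at room temperature, centrifuged 1837 g for 5 min. Aliquots of both phases weighed and gamma counted. P calculated as the cpm/mL ratio after density correction; n=6.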

Mus musculus [10] = organism: Mus musculus; experiment: Biodistribution in NMRI mouse urine assessed as radioactivity after 60 mins; assay type: ADME, organism-based; conditions: in vivo, 1 h; procedure, shortened: as §1
Muscle tissue [11] = experiment: Drug uptake in mouse muscle assessed as radioactivity at 11.5 MBq after 2 mins; assay type: ADME, tissue-based; conditions: in vivo
Procedure, shortened: (§4)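 Normal mice given 11.5 MBq of 18F tracer. Killed at 2, 10 or 30 min, two animals per time point. Left and right femur and muscle collected, weighed and gamma counted. Uptake given as %ID/g.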

Brain [12] = experiment: Biodistribution in NMRI mouse brain assessed as radioactivity after 60 mins; assay type: ADME, organism-based; conditions: in vivo, 1 h; procedure, shortened: as §1
Nucleic Acid [13] = experiment: Ratio of drug level in femur bone to blood in mouse assessed as radioactivity at 11.5 MBq, iv after 30 mins; assay type: ADME, organism-based; conditions: other tissue, 0.5 h
Procedure, shortened: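 Normal mice injected with 11.5 MBq of the [18F] tracer and killed at 2, 10 or 30 min pi (two animals per time). Left and right femurs were collected, weighed and gamma-counted, and uptake was expressed as %ID/g. Blood %ID/g was reported at the same time points.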

Heart [14] = experiment: Biodistribution in NMRI mouse heart assessed as radioactivity after 2 mins; assay type: ADME, organism-based; conditions: in vivo; procedure, shortened: as §1
Femur [15] = experiment: Drug uptake in mouse femur bone assessed as radioactivity at 11.5 MBq after 30 mins; assay type: ADME, tissue-based; conditions: in vivo, 0.5 h; procedure, shortened: as §4
Femur [16] = experiment: Drug uptake in mouse femur bone assessed as radioactivity at 11.5 MBq after 2 mins; assay type: ADME, tissue-based; conditions: in vivo; procedure, shortened: as §4
[17] = Metabolic stability in mouse urine assessed as radioactivity after 1 hr; assay type: ADME, tissue-based
Procedure, shortened: (§5)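 Plasma taken 2, 10 or 30 min after iv 18F tracer in normal mice (n=2 per time point), and urine collected at 60 min by manual bladder voiding. Samples spiked with authentic non-radioactive compound and applied without pretreatment to an Oasis HLB column in-line with a C18 RP-HPLC column. Eluate collected as 1 mL fractions and gamma counted. Result given as intact tracer as % of recovered radioactivity.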

Femur [18] = experiment: Drug uptake in mouse femur bone assessed as radioactivity at 11.5 MBq after 10 mins; assay type: ADME, tissue-based; conditions: in vivo; procedure, shortened: as §4
Kidney [19] = experiment: Biodistribution in NMRI mouse kidney assessed as radioactivity after 2 mins; assay type: ADME, organism-based; conditions: in vivo; procedure, shortened: as §1
Lung [20] = experiment: Biodistribution in NMRI mouse lungs assessed as radioactivity after 60 mins; assay type: ADME, organism-based; conditions: in vivo, 1 h; procedure, shortened: as §1
Intestine [21] = experiment: Biodistribution in NMRI mouse intestine assessed as radioactivity after 60 mins; assay type: ADME, organism-based; conditions: in vivo, 1 h; procedure, shortened: as §1
[22] = Drug uptake in LV-VZVTK-IP transduced 293T cells assessed as radioactivity at 185 kBq after 3 hrs; assay type: ADME, cell-based; conditions: human, hek-293t
Procedure, shortened: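 293T cells stably transduced with lentivirus carrying VZV-tk-IRES-pac (kept in 1 µg/mL puromycin), alongside untransduced control 293T cells. Plated in triplicate at 200 000 cells/well. After 24 h, fresh medium with HPLC-purified tracer added: 1.1 MBq (11C tracer, 0.5 h) or 185 kBq (18F tracer, 3 h), 37 °C. Cells washed with ice-cold PBS and lysed. Gamma counting. Uptake given as % of total radioactivity per mg protein (Bio-Rad assay).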

Heart [23] = experiment: Biodistribution in NMRI mouse heart assessed as radioactivity after 60 mins; assay type: ADME, organism-based; conditions: in vivo, 1 h; procedure, shortened: as §1
Blood [24] = experiment: Drug uptake in mouse blood assessed as radioactivity at 11.5 MBq after 2 mins; assay type: ADME, tissue-based; procedure, shortened: as §2
Liver [25] = experiment: Biodistribution in NMRI mouse liver assessed as radioactivity after 60 mins; assay type: ADME, organism-based; conditions: in vivo, 1 h; procedure, shortened: as §1
Intestine [26] = experiment: Biodistribution in NMRI mouse intestine assessed as radioactivity after 2 mins; assay type: ADME, organism-based; conditions: in vivo; procedure, shortened: as §1
Muscle tissue [27] = experiment: Drug uptake in mouse muscle assessed as radioactivity at 11.5 MBq after 30 mins; assay type: ADME, tissue-based; conditions: in vivo, 0.5 h; procedure, shortened: as §4
Blood [28] = experiment: Biodistribution in NMRI mouse blood assessed as radioactivity after 2 mins; assay type: ADME, organism-based; conditions: in vivo; procedure, shortened: as §1
Plasma [29] = experiment: Metabolic stability in mouse plasma assessed as radioactivity after 10 mins; assay type: ADME, cell-free; procedure, shortened: as §5
Kidney [30] = experiment: Biodistribution in NMRI mouse kidney assessed as radioactivity after 60 mins; assay type: ADME, organism-based; conditions: in vivo, 1 h; procedure, shortened: as §1
Mus musculus [31] = organism: Mus musculus; experiment: Biodistribution in NMRI mouse urine assessed as radioactivity after 2 mins; assay type: ADME, organism-based; conditions: in vivo; procedure, shortened: as §1
Plasma [32] = experiment: Metabolic stability in mouse plasma assessed as radioactivity after 30 mins; assay type: ADME, cell-free; conditions: 0.5 h; procedure, shortened: as §5
Blood [33] = experiment: Biodistribution in NMRI mouse blood assessed as radioactivity after 60 mins; assay type: ADME, organism-based; conditions: in vivo, 1 h; procedure, shortened: as §1
Stomach [34] = experiment: Biodistribution in NMRI mouse stomach assessed as radioactivity after 2 mins; assay type: ADME, organism-based; conditions: in vivo; procedure, shortened: as §1
Nucleic Acid [35] = experiment: Ratio of drug level in plasma to whole blood in mouse assessed as radioactivity at 11.5 MBq, iv after 2 mins; assay type: ADME, organism-based; conditions: in vivo; procedure, shortened: as §3
Plasma [36] = experiment: Metabolic stability in mouse plasma assessed as radioactivity after 2 mins; assay type: ADME, cell-free; procedure, shortened: as §5
Mus musculus [37] = organism: Mus musculus; experiment: Biodistribution in NMRI mouse spleen + pancreas assessed as radioactivity after 2 mins; assay type: ADME, organism-based; conditions: in vivo; procedure, shortened: as §1
Blood [38] = experiment: Drug uptake in mouse blood assessed as radioactivity at 11.5 MBq after 30 mins; assay type: ADME, tissue-based; conditions: 0.5 h; procedure, shortened: as §2
Mus musculus [39] = organism: Mus musculus; experiment: Biodistribution in NMRI mouse carcass assessed as radioactivity after 2 mins; assay type: ADME, organism-based; conditions: in vivo; procedure, shortened: as §1
Nucleic Acid [40] = experiment: Ratio of drug level in plasma to whole blood in mouse assessed as radioactivity at 11.5 MBq, iv after 30 mins; assay type: ADME, organism-based; conditions: in vivo, 0.5 h; procedure, shortened: as §3
[41] = Inhibition of Varicella zoster virus thymidine kinase; design: species or system Human alphaherpesvirus 3
Procedure, shortened: (§6)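 Purified recombinant VZV TK (7.75 ng), HSV-1 TK (226 ng) or human cytosolic TK-1 (455 ng) in 50 mM Tris-HCl pH 8.0, 2.5 mM MgCl2, 10 mM DTT, 2.5 mM ATP, 1 mg/mL BSA, 10 mM NaF, with 1 µM final [CH3-3H]dThd substrate. Incubated 30 min at 37 °C with varied compound concentrations; the reaction was linear over this time. Product bound on DE-81 filters, washed, and counted by liquid scintillation. Result reported as IC50.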

[42] = target: T1, Thymidine kinase, cytosolic (Homo sapiens, UniProt P04183); experiment: Inhibition of human cytosolic thymidine kinase 1; procedure, shortened: as §6
T1 sequence (P04183 whole entry): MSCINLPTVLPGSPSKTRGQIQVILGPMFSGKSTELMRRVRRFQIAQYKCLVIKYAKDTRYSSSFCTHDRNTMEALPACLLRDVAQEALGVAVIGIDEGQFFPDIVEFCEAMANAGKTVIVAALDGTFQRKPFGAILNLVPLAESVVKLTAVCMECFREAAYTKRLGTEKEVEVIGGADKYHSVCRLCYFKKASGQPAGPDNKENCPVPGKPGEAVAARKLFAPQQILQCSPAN

[43] = Inhibition of HSV1 thymidine kinase; design: species or system Human alphaherpesvirus 1; procedure, shortened: as §6

- Drug uptake (Mus musculus [1]): 11.9 %ID
- Drug uptake (Blood [2]): 1.42 % ID/g
- Drug uptake (Lung [3]): 0.7 %ID
- Drug uptake (Mus musculus [4]): 1.1 %ID
- Ratio (Nucleic Acid [5]): 1.34
- Drug uptake (Liver [6]): 24.7 %ID
- Drug uptake (Brain [7]): 0 %ID
- Drug uptake (Stomach [8]): 1.1 %ID
- logD [9]: 1.2
- Drug uptake (Mus musculus [10]): 34.8 %ID
- Drug uptake (Muscle tissue [11]): 0.35 % ID/g
- Drug uptake (Brain [12]): 0 %ID
- Ratio (Nucleic Acid [13]): 2
- Drug uptake (Heart [14]): 0.3 %ID
- Drug uptake (Femur [15]): 1.25 % ID/g
- Drug uptake (Femur [16]): 0.57 % ID/g
- Stability [17]: 91.5%
- Drug uptake (Femur [18]): 0.66 % ID/g
- Drug uptake (Kidney [19]): 20.1 %ID
- Drug uptake (Lung [20]): 0.2 %ID
- Drug uptake (Intestine [21]): 44.3 %ID
- Drug uptake [22]: 76.6 %ID
- Drug uptake (Heart [23]): 0.1 %ID
- Drug uptake (Blood [24]): 1.57 % ID/g
- Drug uptake (Liver [25]): 4.3 %ID
- Drug uptake (Intestine [26]): 17.7 %ID
- Drug uptake (Muscle tissue [27]): 0.25 % ID/g
- Drug uptake (Blood [28]): 4.8 %ID
- Stability (Plasma [29]): 82%
- Drug uptake (Kidney [30]): 1.1 %ID
- Drug uptake (Mus musculus [31]): 11.8 %ID
- Stability (Plasma [32]): 40.6%
- Drug uptake (Blood [33]): 1.5 %ID
- Drug uptake (Stomach [34]): 1.2 %ID
- Ratio (Nucleic Acid [35]): 1.39
- Stability (Plasma [36]): 94.7%
- Drug uptake (Mus musculus [37]): 1.4 %ID
- Drug uptake (Blood [38]): 0.63 % ID/g
- Drug uptake (Mus musculus [39]): 18.3 %ID
- Ratio (Nucleic Acid [40]): 1.02
Compound: O=c1nc2oc(-c3ccc(OCC[18F])cc3)cc2cn1[C@H]1C[C@H](O)[C@@H](CO)O1

- IC50 [41]: 4.1 µM
- IC50 [42]: > 500 µM
- IC50 [43]: > 500 µM
Compound: O=c1nc2oc(-c3ccc(OCCCCCCF)cc3)cc2cn1[C@H]1C[C@H](O)[C@@H](CO)O1
